From publication PMC5900333 (ACS Medicinal Chemistry Letters, 2018)

Columns and labels:
[1] = target: rabbit fast skeletal muscle myofibrils (Oryctolagus cuniculus, UniProt P02586+P02641+P02643); experiment: Fast skeletal myofibril ATPase assay; type: biochemical; settings: 14 vs 13; 25 vs bromo 14
Summary of the method: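 Rabbit fast skeletal muscle myofibrils; the read-out is the rate of ATP hydrolysis. The assay runs at a calcium level of 25% of that giving a maximal response in control preparations. AC40 is the test compound concentration that raises myofibril ATPase activity by 40%. Experiments were run in duplicate, and the fold potency change is taken from the AC40 values.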

Rat pharmacokinetics = settings: both, Sprague-Dawley, in vivo, iv
CYP1A2 = target: T1, CYP1A2 (Homo sapiens, UniProt P05177); experiment: Cytochrome P450 inhibition and time-dependent inhibition; type: in vitro ADME; settings: liver microsomes, probe phenacetin
T1 sequence (P05177 1-516): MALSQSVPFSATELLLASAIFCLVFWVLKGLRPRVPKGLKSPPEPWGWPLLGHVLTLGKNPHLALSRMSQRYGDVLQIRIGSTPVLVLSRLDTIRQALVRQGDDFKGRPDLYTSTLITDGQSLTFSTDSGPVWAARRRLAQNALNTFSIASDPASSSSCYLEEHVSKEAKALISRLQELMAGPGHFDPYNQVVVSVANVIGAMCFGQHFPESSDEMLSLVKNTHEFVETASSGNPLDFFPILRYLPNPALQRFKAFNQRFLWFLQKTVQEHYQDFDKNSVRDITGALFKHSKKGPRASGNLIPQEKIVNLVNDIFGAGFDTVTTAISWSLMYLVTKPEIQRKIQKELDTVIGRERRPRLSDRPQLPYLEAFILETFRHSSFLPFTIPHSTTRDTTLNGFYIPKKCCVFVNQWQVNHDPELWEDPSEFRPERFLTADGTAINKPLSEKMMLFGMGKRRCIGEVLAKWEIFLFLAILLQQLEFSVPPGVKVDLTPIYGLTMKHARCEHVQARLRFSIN

tibialis anterior = settings: healthy humans, nerve stimulation; cited from earlier work
[2] = In vivo clearance across nonclinical species vs hepatic blood flow
[3] = ALS patients taking both 25 and Riluzole; cited from earlier work
[4] = tested on: PT-EAMG (passive transfer experimental autoimmune myasthenia gravis) rat model; settings: rats treated with anti-nAchRα antibody; cited from earlier work
B6SJL-SOD1^G93A mouse = settings: B6SJL-SOD1G93A mice, single dose; cited from earlier work
patients with ALS = settings: Phase 3, patients with ALS; ref VITALITY-ALS, NCT02496767; cited from earlier work
Mouse pharmacokinetics = settings: in vivo, iv, 1 mg/kg
[5] = tested on: extensor digitorum longus (EDL) muscle; experiment: In situ EDL muscle force; type: in vivo; settings: rat, systemic infusion, submaximal stimulation rates
[6] = Microsomal turnover, human; type: in vitro ADME
Microsomal turnover, rat = type: in vitro ADME

rabbit fast skeletal muscle myofibrils, sequence (P02586 2-160 limits assumed): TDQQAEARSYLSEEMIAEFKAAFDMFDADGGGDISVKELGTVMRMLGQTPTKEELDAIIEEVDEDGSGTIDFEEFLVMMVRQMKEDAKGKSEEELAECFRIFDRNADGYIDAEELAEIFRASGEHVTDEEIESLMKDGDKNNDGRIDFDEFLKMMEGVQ
rabbit fast skeletal muscle myofibrils, sequence (P02643 2-182 limits assumed): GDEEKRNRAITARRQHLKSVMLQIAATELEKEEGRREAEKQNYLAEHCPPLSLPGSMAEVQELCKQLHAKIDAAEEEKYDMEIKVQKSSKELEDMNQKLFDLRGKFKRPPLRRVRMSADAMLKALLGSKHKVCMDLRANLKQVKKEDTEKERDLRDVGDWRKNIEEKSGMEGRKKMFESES
rabbit fast skeletal muscle myofibrils, sequence (P02641 2-279 limits assumed): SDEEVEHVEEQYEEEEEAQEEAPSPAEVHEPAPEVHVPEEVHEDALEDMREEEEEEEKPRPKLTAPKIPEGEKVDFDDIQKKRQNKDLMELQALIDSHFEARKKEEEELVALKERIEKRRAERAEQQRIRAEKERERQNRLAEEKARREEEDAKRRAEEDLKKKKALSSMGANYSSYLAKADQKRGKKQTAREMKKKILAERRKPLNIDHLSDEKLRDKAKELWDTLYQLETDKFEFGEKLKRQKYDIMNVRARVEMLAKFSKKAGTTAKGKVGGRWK

SMILES: CCC(CC)n1c(=O)[nH]c2ncc(Br)nc21 [Compound 14]
- fold improvement in biochemical potency over comparator [1]: 3 fold
- clearance (Rat pharmacokinetics; 1 mg/kg): 19 mL/min/kg

SMILES: CCC(CC)n1c(=O)[nH]c2ncc(Cl)nc21 [Compound 21]
- clearance (Rat pharmacokinetics; 1 mg/kg): 7.7 mL/min/kg

SMILES: C#Cc1cnc2nc(O)n(C(CC)CC)c2n1 [Compound 25, tirasemtiv]
- IC50 shift at 30 min (CYP1A2): > 3
- fold improvement in biochemical potency over comparator [1]: 3 fold
- force produced by the tibialis anterior (tibialis anterior): increased force produced by the tibialis anterior in a dose-, concentration-, and frequency-dependent manner
- clearance (Rat pharmacokinetics): 2.6 mL/min/kg
- clearance (Rat pharmacokinetics; 1 mg/kg): 2.6 mL/min/kg
- in vivo clearance as share of hepatic blood flow [2]: less than 15 % of hepatic blood flow
- drug-drug interaction: change of Riluzole concentrations [3]: approximate doubling of Riluzole concentrations
- grip strength [4]: increased grip strength
- muscle function and performance in ALS mouse model (B6SJL-SOD1^G93A mouse): significantly increased submaximal isometric force, forelimb grip strength, grid hang time, and rotarod performance
- primary end point: change from baseline in slow vital capacity (SVC) at 24 weeks (patients with ALS): did not meet its primary end point
- clearance (Mouse pharmacokinetics): 13.9 mL/min/kg
- in situ EDL muscle force [5]: rapid, dose-dependent increases in muscle force at submaximal stimulation rates
- in situ EDL muscle force ([5]; listed as tirasemtiv): concentration-dependent improvement in muscle force production in situ
- Re (h), ratio of extraction in microsomes [6]: <0.21
- Re (r), ratio of extraction in microsomes (Microsomal turnover, rat): 0.26
